Here are results for eight compounds from article PMC12401554 (Archives of toxicology, 2023).

In series [1] the test system is 3D HepaRG spheroids. In words: CometChip assay. The following applies: for Outcome, CometChip assay / Fold increase of DNA damage over the vehicle control: 24-h exposure; for Fold increase of DNA damage over the vehicle control: at the maximum concentration shown in the table; for BMC50 estimate for DNA strand breakage, rank among the eight nitrosamines: PROAST exponential model. In kind it is cell-based, human.

For series [2], the system named is 3D HepaRG spheroids. The experiment in a line: HT flow-cytometry-based MN assay in 3D HepaRG spheroids. The class given is cell-based, human. The conditions noted are these: for Fold increase of MN formation over the vehicle control: at the maximum concentration shown in the table.
The conditions of series [3]: ref European Chemicals Agency (ECHA) Classification and Labelling Inventory; cited from earlier work.
Series [4] has as its system 2D HepaRG cells. In words: CometChip assay. In kind it is cell-based, human. The conditions noted are these: 24-h exposure; for Fold increase of DNA damage over the vehicle control: at the maximum concentration shown in the table.
Series [5] has as its system 2D HepaRG cells. The experiment in a line: HT flow-cytometry-based MN assay in 2D HepaRG cells. In kind it is cell-based, human. The conditions noted are these: for Fold increase of MN formation over the vehicle control: at the maximum concentration shown in the table.
For series [6] the following is noted: ref IARC Monographs, Volumes 1–133; IARC 1978; cited from earlier work.
In series [7] the test system is rat. The following applies: ref Lhasa Carcinogenicity Database; cited from earlier work.
In series [8] the test system is rat. The following applies: ref Ambient water quality criteria for nitrosamines, US Environmental Protection Agency; cited from earlier work.
The test system of series [9] is CYP2A6-expressing TK6 cells. The conditions noted are these: ref Li et al. 2022; cited from earlier work.
In series [10] the test system is 3D HepaRG spheroids. In words: MultiFlow DNA damage assay. The class given is cell-based, human. The following applies: 3D HepaRG cultures, PROAST exponential model. The method in brief:
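Spheroids were exposed for 24 h in differentiation medium containing 100 ng/ml hEGF, then kept 5 days in the same medium without test compound. They were dissociated with Accutase and stained 1 h at room temperature for γH2A.X, phospho-H3 and P53, then analysed by flow cytometry. Responses are median-fluorescence fold-changes versus vehicle. BMC50 (50% increase over vehicle; 90% CI) came from exponential-model benchmark analysis with compound as covariate.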

Series [11] concerns wild-type TK6 cells or TK6 cells transduced with human CYP1A1, 2A6, 2E1, or 3A4 genes. The conditions noted are these: ref Li et al. 2022; cited from earlier work.
Series [12] relates to Namalva cells. The conditions noted are these: human Burkitt lymphoblastoid cell line, ref Janzowski et al. 1989; cited from earlier work.
Series [13] deals with animal species, including frog, rodent, rabbit, and monkey. The following applies: ref Bogovski and Bogovski 1981; cited from earlier work.
For series [14], the system named is 3D HepaRG spheroids. The experiment in a line: ATP assay. In kind it is cell-based, human. The following applies: 24-h exposure, at concentrations up to 10 mM. The method in brief:
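Differentiated HepaRG cells (passages 16–19) were seeded at 5 × 10^3 cells per spheroid in ultra-low-attachment plates. On Day 10, 7–8 spheroids were pooled per well and exposed for 24 h at 37 °C in 5% CO2, with final DMSO ≤1%. ATP was measured with the CellTiter-Glo 3D kit as % of vehicle control, from at least three independent experiments.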

The subject of series [15] is 2D HepaRG cells. The experiment in a line: ATP assay. In kind it is cell-based, human. The conditions noted are these: 24-h exposure, at concentrations up to 10 mM. The method, boiled down:
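Differentiated HepaRG cells (passages 16–19) replated at 5 × 10^4 cells/well as 2D monolayers and treated 3 days after seeding. Exposure was 24 h at 37 °C in 5% CO2 in differentiation medium, with final DMSO ≤1%. Viability was read by CellTiter-Glo luminescence as %ATP relative to vehicle control, from at least three independent experiments.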

The subject of series [16] is Sprague–Dawley rats. The conditions noted are these: treated 5 days each week with 1.8 or 12 mg NDIPA for 50 or 40 weeks; ref Lijinsky and Taylor 1979; cited from earlier work.

Molecules are shown by their SMILES.

For the compound `O=NN1CCN(C2CCCC2)CC1` [CPNP, N-cyclopentyl-4-nitrosopiperazine], in [1], the “Outcome, CometChip assay” value is on record as “+ + (2 ≤ ratio < 5)” and the “Fold increase of DNA damage over the vehicle control” value (“Fold increase of DNA damage” for short) is given as 2.3 fold. For the same compound, in series [2], the “MN response (in words)” value is listed as “negative”; the “Outcome, MN assay” value is “− (The ratio ≤ 1.5-fold (p ≥ 0.05 vs. vehicle control, green color))”; the “Fold increase of MN formation over the vehicle control” value (“Fold increase of MN formation” below) came to 1.4 fold. For the same compound, in series [3], the ECHA classification entry is reported as “Carc.1B”. For the same compound, in [4], the “Outcome, CometChip assay” value is “− (The ratio ≤ 1.5-fold (p ≥ 0.05 vs. vehicle control, green color))” and the “Fold increase of DNA damage” value stood at 0.9 fold. Moreover, in [5], the “MN response (in words)” value is given as “negative”; the “Outcome, MN assay” value is given as “− (The ratio ≤ 1.5-fold (p ≥ 0.05 vs. vehicle control, green color))”; the “Fold increase of MN formation” value is 1.4 fold.

`CCCCN(CCCC)N=O` [NDBA, N-nitrosodibutylamine]: the IARC group in series [6] is 2B. In [1], the “Outcome, CometChip assay” value was “+ + (2 ≤ ratio < 5)” and the “Fold increase of DNA damage” value is 2.8 fold. Further, in [2], the “Outcome, MN assay” value is “+ + (2 ≤ ratio < 5)” and the “Fold increase of MN formation” value came to 2.3 fold. Moreover, the “Gold TD50 in rat” value in series [7] is listed as 0.691 mg/kg/day. The “Oral rat LD50” value in series [8] is reported as 1200 mg/kg. In addition, in series [9], the “Phosphorylation of histone H2A.X (γH2A.X)” value (“Phosphorylation” for short) is “increased”. Besides, the “BMC50 value for γH2A.X responses, rank among the eight nitrosamines” value in [10] is “lowest”. Moreover, the ECHA classification entry in series [3] is “Carc.2”. For the same compound, the MN frequency entry in [11] was “didn’t increase”. In series [4], the “Outcome, CometChip assay” value is on record as “+ + (2 ≤ ratio < 5)” and the “Fold increase of DNA damage” value is recorded as 2.4 fold. In addition, in series [5], the “Outcome, MN assay” value is given as “+ (1.5 ≤ ratio < 2)” and the “Fold increase of MN formation” value is 1.5 fold. Also, in series [12], the “Lowest concentration increasing MN formation” value is 10 µM and the “Lowest concentration increasing sister chromatid exchanges” value is 1 µM.

On to `CCN(CC)N=O` [NDEA, N-nitrosodiethylamine], for which the IARC group in [6] is recorded as 2A. In [1], the “Outcome, CometChip assay” value is on record as “+ + (2 ≤ ratio < 5)” and the “Fold increase of DNA damage” value worked out at 2.6 fold. In series [2], the “Outcome, MN assay” value is recorded as “+ + (2 ≤ ratio < 5)” and the “Fold increase of MN formation” value was 2.2 fold. For the same compound, the “Gold TD50 in rat” value in [7] is recorded as 0.0265 mg/kg/day. The “Oral rat LD50” value in series [8] is recorded as 280 mg/kg. Moreover, in [13], the “Number of different animal species in which tumors were induced” value is recorded as 26. In series [9], the “Micronucleus (MN) formation” value was “induced” and the “Phosphorylation” value was “increased”. The ECHA classification entry in series [3] is reported as “Carc.1A/1B; Muta.2”. In series [4], the “Outcome, CometChip assay” value is given as “+ + (2 ≤ ratio < 5)” and the “Fold increase of DNA damage” value is given as 2.3 fold. In series [5], the “Outcome, MN assay” value was “+ (1.5 ≤ ratio < 2)” and the “Fold increase of MN formation” value amounted to 1.7 fold.

In the case of `CC(C)N(N=O)C(C)C` [NDIPA, N-nitrosodiisopropylamine], the “Cytotoxicity (ATP assay)” value in [14] was “less than 30%”. Further, in series [1], the “Outcome, CometChip assay” value is listed as “+ (1.5 ≤ ratio < 2)”; the “Fold increase of DNA damage” value is on record as 1.8 fold; the “BMC50 estimate for DNA strand breakage, rank among the eight nitrosamines” value was “highest”. In [2], the “MN response (in words)” value is given as “negative”; the “Outcome, MN assay” value was “− (The ratio ≤ 1.5-fold (p ≥ 0.05 vs. vehicle control, green color))”; the “Fold increase of MN formation” value was 1.2 fold. The “Oral rat LD50” value in series [8] was 850 mg/kg. In [15], the “Cytotoxicity (ATP assay)” value is on record as “less than 30%”. In series [9], the “Phosphorylation” value was “increased”. For the same compound, the “BMC50 value for γH2A.X responses, rank among the eight nitrosamines” value in series [10] is given as “highest”. The ECHA classification result in [3] was “Carc.1B; Muta.1B”. Also, in series [16], the “Carcinogenicity in Sprague–Dawley rats (in words)” value is “weak carcinogen”. In addition, in [4], the “Outcome, CometChip assay” value is recorded as “− (The ratio ≤ 1.5-fold (p ≥ 0.05 vs. vehicle control, green color))” and the “Fold increase of DNA damage” value is given as 1.1 fold. In series [5], the “MN response (in words)” value is “negative”; the “Outcome, MN assay” value was “− (The ratio ≤ 1.5-fold (p ≥ 0.05 vs. vehicle control, green color))”; the “Fold increase of MN formation” value amounted to 1.1 fold.

Consider `CN(C)N=O` [NDMA, N-nitrosodimethylamine], for which the IARC group in series [6] is on record as 2A. In addition, the “Outcome, CometChip assay” value in series [1] is “+ + + (ratio ≥ 5 (p < 0.05, red color))”; in series [4] it was “+ + (2 ≤ ratio < 5)”. The “BMC50 estimate for DNA strand breakage, rank among the eight nitrosamines” value in [1] is reported as “lowest”. For the same compound, the “Outcome, MN assay” value in series [2] and in series [5] was “+ + (2 ≤ ratio < 5)” each time. Further, the “BMC50 estimate for %MN, rank among the five positive responses” value in series [2] (PROAST exponential model) is “lowest”. Besides, in [8], the “Oral rat LD50” value was 40 mg/kg. Moreover, in series [13], the “Number of different animal species in which tumors were induced” value is recorded as 16. Also, in [3], the ECHA classification entry is “Carc.1B”.

In the case of `CCN(N=O)C(C)C` [NEIPA, N-nitrosoethylisopropylamine], the “Cytotoxicity (ATP assay)” value in series [14] is recorded as “less than 30%”. In series [1], the “Outcome, CometChip assay” value was “+ + (2 ≤ ratio < 5)” and the “Fold increase of DNA damage” value turned out to be 2.4 fold. Also, in series [2], the “MN response (in words)” value is reported as “negative”; the “Outcome, MN assay” value is recorded as “− (The ratio ≤ 1.5-fold (p ≥ 0.05 vs. vehicle control, green color))”; the “Fold increase of MN formation” value turned out to be 1.3 fold. Moreover, the “Oral rat LD50” value in series [8] is given as 1100 mg/kg. In addition, the “Cytotoxicity (ATP assay)” value in [15] was “less than 30%”. In series [9], the “Micronucleus (MN) formation” value is “induced” and the “Phosphorylation” value is reported as “increased”. In addition, the ECHA classification result in series [3] is on record as “Carc.1B”. Moreover, in [4], the “Outcome, CometChip assay” value was “− (The ratio ≤ 1.5-fold (p ≥ 0.05 vs. vehicle control, green color))” and the “Fold increase of DNA damage” value is given as 1.5 fold. For the same compound, in series [5], the “MN response (in words)” value is given as “negative”; the “Outcome, MN assay” value is on record as “− (The ratio ≤ 1.5-fold (p ≥ 0.05 vs. vehicle control, green color))”; the “Fold increase of MN formation” value came to 1.1 fold.

Take `CN(CCCC(=O)O)N=O` [NMBA, N-nitroso-N-methyl-4-aminobutyric acid]: in series [1], the “Outcome, CometChip assay” value is on record as “+ + (2 ≤ ratio < 5)” and the “Fold increase of DNA damage” value is reported as 2.3 fold. Also, in series [2], the “Outcome, MN assay” value is reported as “+ (1.5 ≤ ratio < 2)” and the “Fold increase of MN formation” value is reported as 1.8 fold. The “Gold TD50 in rat” value in [7] was 0.982 mg/kg/day. In series [9], the “Micronucleus (MN) formation” value is “induced” and the “Phosphorylation” value was “increased”. The ECHA classification result in [3] is reported as “Carc.2”. Besides, in [4], the “Outcome, CometChip assay” value was “− (The ratio ≤ 1.5-fold (p ≥ 0.05 vs. vehicle control, green color))” and the “Fold increase of DNA damage” value turned out to be 1.0 fold. In series [5], the “Outcome, MN assay” value was “− (The ratio ≤ 1.5-fold (p ≥ 0.05 vs. vehicle control, green color))” and the “Fold increase of MN formation” value is 1.4 fold.

As for `CN(N=O)c1ccccc1` [NMPA, N-nitrosomethylphenylamine], the “Outcome, CometChip assay” value in series [1] is listed as “+ + (2 ≤ ratio < 5)”; in series [4] it was “− (The ratio ≤ 1.5-fold (p ≥ 0.05 vs. vehicle control, green color))”. Further, the “Outcome, MN assay” value is “+ + (2 ≤ ratio < 5)” in [2] and “− (The ratio ≤ 1.5-fold (p ≥ 0.05 vs. vehicle control, green color))” in [5]. For the same compound, the “Oral rat LD50” value in [8] is recorded as 280 mg/kg. In addition, the “Micronucleus (MN) formation” value in [9] is reported as “induced”. Further, the “Phosphorylation” value in series [9] is “increased”. Moreover, in series [3], the ECHA classification result was “Carc.2”.
